In BindingDB's records for doi:10.1021/ml500113s (Rti International, 2014) one finds IC50 data, which are given here for 1 compound.

The target of the test is Sodium-dependent serotonin transporter (Rattus norvegicus, UniProt P31652). The test is described as follows: Inhibition of SERT-mediated serotonin uptake in rat synaptosomes. In a few lines: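 Synaptosomes prepared from rat brain homogenate. Each compound was run in both the release assay and the uptake-inhibition assay to classify it as a releasing substrate or an uptake inhibitor. Dose-response curves were then completed only for the assigned activity. Values are means ± SD from N = 3 experiments, each performed in triplicate.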

Each structure is given as a SMILES string.

Sodium-dependent serotonin transporter, sequence (P31652 whole entry): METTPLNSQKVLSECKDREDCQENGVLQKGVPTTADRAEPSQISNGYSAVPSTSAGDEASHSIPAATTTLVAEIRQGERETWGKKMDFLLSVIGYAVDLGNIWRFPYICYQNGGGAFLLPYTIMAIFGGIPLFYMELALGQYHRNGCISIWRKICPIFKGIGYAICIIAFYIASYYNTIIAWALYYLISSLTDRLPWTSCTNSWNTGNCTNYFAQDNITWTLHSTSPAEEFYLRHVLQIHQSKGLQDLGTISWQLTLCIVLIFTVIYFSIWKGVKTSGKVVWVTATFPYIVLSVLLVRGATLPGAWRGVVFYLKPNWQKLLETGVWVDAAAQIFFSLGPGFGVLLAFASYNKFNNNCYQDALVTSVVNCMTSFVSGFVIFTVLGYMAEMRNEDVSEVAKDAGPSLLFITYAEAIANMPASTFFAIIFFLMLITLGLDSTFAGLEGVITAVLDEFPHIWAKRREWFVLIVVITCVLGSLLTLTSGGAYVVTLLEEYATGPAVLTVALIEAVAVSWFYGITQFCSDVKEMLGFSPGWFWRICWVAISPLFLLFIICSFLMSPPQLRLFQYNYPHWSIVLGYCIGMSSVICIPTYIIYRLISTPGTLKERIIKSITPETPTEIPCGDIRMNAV

As usually defined, the IC50 is the midpoint of a concentration-inhibition curve. High values mean a need for much substance, low ones inhibition by little substance. With `CC(NC1CC1)C(=O)c1cccc(Cl)c1` (stereo unspecified) [2-(N-Cyclopropylamino)-3-chloropropiophenone], the IC50 was determined as 3.18 µM.
